One test relates to HT-29. Briefly: Growth inhibition of human HT-29 cells after 72 hrs by MTT assay. The test is classed as functional. The note with it: HT-29, 72 h. The method, boiled down: (§1)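 Cells kept in DMEM with 10% FBS, glutamine, penicillin/streptomycin at 37 °C, 5% CO2; plated in duplicate at 2500–4000 cells/well, dosed 24 h later during log growth. After 72 h drug exposure, MTT read at 540 nm. […] Assays in triplicate, standard error reported.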
A general note: Tetrazolium dyes change colour on reduction, which living cells bring about.

The nature of test [1]: Growth inhibition of human U87 cells after 72 hrs by MTT assay. The test is classed as functional, U-87MG ATCC. The note with it: U-87 MG. The method, boiled down: as §1
Another test deals with MCF7. Put plainly: Growth inhibition of human MCF7 cells after 72 hrs by MTT assay. The test is classed as functional. The note with it: MCF7, 72 h. In a few lines: as §1
The test system of another test is A2780. Briefly: Growth inhibition of human A2780 cells after 72 hrs by MTT assay. The test is classed as functional. The note with it: A2780, 72 h. The method, boiled down: as §1
Test [2] is described as follows: Growth inhibition of human H460 cells after 72 hrs by MTT assay. The note with it: NCI-H460, 72 h. The test is classed as functional. The method, boiled down:
as §1

The test system of the next test is A-431. Put plainly: Growth inhibition of human A431 cells after 72 hrs by MTT assay. The note with it: A-431, 72 h. The test is classed as functional. In a few lines:
as §1

A further test relates to DU-145. Put plainly: Growth inhibition of human DU145 cells after 72 hrs by MTT assay. The note with it: DU-145, 72 h. The test is classed as functional. The method, boiled down:
as §1

Test [3] can be described thus: Growth inhibition of human BE(2)-C cells after 72 hrs by MTT assay. The test is classed as functional. In a few lines: as §1
Test [4] in a line: Growth inhibition of human SJ-G2 cells after 72 hrs by MTT assay. The test is classed as functional. The note with it: SJ-G2, 72 h. The method, boiled down: as §1
The nature of test [5]: Growth inhibition of human MIA cells after 72 hrs by MTT assay. The test is classed as functional. In a few lines:
as §1

Test [6] in a line: Growth inhibition of mouse SMA cells after 72 hrs by MTT assay. The test is classed as functional. The method, boiled down:
as §1

As a reminder, the GI50 is the concentration that inhibits growth by half. Higher therefore signals less potent growth inhibition. For the compound `Cc1cc2c(c3oc(=O)c(CCCCl)cc13)C(=O)c1c(OC(C)C)cccc1C2=O`, the GI50 was found to be 15 µM with HT-29; 16 µM in test [1]; 19 µM with MCF7; 21 µM with A2780; 19 µM in test [2]; 17 µM in the test with A-431. For the same compound, the GI50 stood at 20 µM in the test on DU-145; 33 µM in [3]; 15 µM in test [4]; 20 µM in test [5]; 19 µM in test [6].
As for `CCC(C)(OCc1ccccc1)c1cc2c(C)cc3c(c2oc1=O)C(=O)c1c(O)cccc1C3=O` (stereo not drawn), the GI50 amounted to 5.6 µM with HT-29; 14 µM in [1]; 5.3 µM with MCF7; 7 µM in the test on A2780; 5.1 µM in test [2]; 4 µM in the test on A-431. Moreover, the GI50 stood at 8.8 µM in the test on DU-145; 6.7 µM in test [3]; 3.9 µM in test [4]; 3.9 µM in [5]; 6.1 µM in test [6].
As for `CCCc1cc(=O)c2c(C)cc3c(c2o1)C(=O)c1c(OC)cccc1C3=O`, the GI50 stood at 5.5 µM in the test with HT-29; 6.4 µM in test [1]; 6.4 µM in the test on MCF7; 6.4 µM in the test with A2780; 5.3 µM in [2]; 6.6 µM in the test with A-431. Further, the GI50 in the test on DU-145 stood at 5.3 µM; in test [3] it was 6.1 µM; in [4] it was 5.3 µM; in [5], 7.1 µM; in [6], 6 µM.
On to `CCCc1cc2c(C)cc3c(c2o1)C(=O)c1c(O)cccc1C3=O`, for which the GI50 was determined as 1.2 µM with HT-29; 6.6 µM in test [1]; 2.2 µM in the test on MCF7; 1.5 µM in the test on A2780; 3.1 µM in [2]; 2.3 µM in the test with A-431. Also, the concentration for 50% growth inhibition (GI50) is 0.86 µM in the test on DU-145; 0.88 µM in test [3]; 1 µM in test [4]; 1.7 µM in [5]; 1.3 µM in test [6].
On to `Cc1cc2c(c3oc(=O)c(C(C)(C)C)cc13)C(=O)c1c(OC(C)C)cccc1C2=O`, for which the GI50 came to 13 µM in the test on HT-29; 17 µM in test [1]; 14 µM in the test on MCF7; 12 µM with A2780; 20 µM in [2]; 17 µM in the test on A-431. Moreover, the GI50 in the test on DU-145 is 29 µM; in test [3], 33 µM; in test [4], 12 µM; in test [5], 12 µM; in test [6], 12 µM.
With `CCCCc1cc(=O)oc2c3c(cc(C)c12)C(=O)c1cccc(OC(C)C)c1C3=O`, the GI50 was determined as 18 µM with HT-29; 14 µM in [1]; 15 µM with MCF7; 9.5 µM in the test on A2780; 19 µM in test [2]; 20 µM in the test with A-431. In addition, the GI50 in the test with DU-145 was found to be 11 µM; in test [3] it was 13 µM; in test [4], 13 µM; in test [5], 13 µM; in test [6], 12 µM.
As to `CCc1cc(=O)c2c(C)cc3c(c2o1)C(=O)c1c(OC(C)C)cccc1C3=O`, the GI50 in the test on HT-29 is 4.8 µM; in test [1], 8.7 µM; in the test on MCF7, 4.3 µM; with A2780, 5.8 µM; in [2] it was 6.9 µM; in the test with A-431, 5.7 µM. Also, the GI50 is 1.9 µM with DU-145; 2.2 µM in [3]; 16 µM in [4]; 3.4 µM in test [5]; 3.9 µM in [6].
For the compound `CCC(C)(O)c1cc2c(C)cc3c(c2oc1=O)C(=O)c1c(OC(C)C)cccc1C3=O` (stereo not drawn), the GI50 is 11 µM with HT-29; 25 µM in test [1]; 16 µM with MCF7; 19 µM in the test with A2780; 16 µM in test [2]; 15 µM in the test with A-431. Besides, the GI50 is 26 µM in the test with DU-145; 22 µM in [3]; 9 µM in test [4]; 14 µM in test [5]; 23 µM in test [6].

These data come from ChEMBL document CHEMBL3596100, “The synthesis and biological activity of novel anthracenone-pyranones and anthracenone-furans” (Bioorg Med Chem, 2015).
